Experimental data from ChEMBL document CHEMBL1134834, “Quinoxalinylethylpyridylthioureas (QXPTs) as potent non-nucleoside HIV-1 reverse transcriptase (RT) inhibitors. Further SAR studies and identification of a novel orally bioavailable hydrazine-based antiviral agent” (J Med Chem, 2001).
One block for each compound: values may come before it. Calls of active or inactive are those of the source. The rule behind the calls is not given here.

How the values were obtained:
C8166 [1] = test: (§1) Concentration which results in 50% survival of uninfected untreated control C8166 cells (cytotoxicity of the compound); format: cell-based; conditions: Homo sapiens
How it was run: (§2)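 Toxicity in uninfected C8166 cells by MTT reduction to formazan, read spectrophotometrically.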

[2] = (§3) Selectivity index was determined in C8166 cells; format: functional
How it was run: (§4)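 C8166 CD4+ T-cell line (HTLV-I genome, only tat expressed) acutely infected with lymphocytotropic HIV-1 IIIB. […] Read-out is HIV-p24 antigen in supernatants. AZT positive control was run at the same time. SI = IC50/EC50.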

[3] = system: Human immunodeficiency virus 1; test: Concentration which produces a 50% survival of HIV-1 infected cells relative to uninfected control C8166 cells; format: functional, organism-based; conditions: Human immunodeficiency virus 1, C8166
[4] = molecular target: Human immunodeficiency virus type 1 reverse transcriptase (Human immunodeficiency virus 1, UniProt Q72547, V106A); test: Inhibition of HIV-1 Mutant HIV-1 RT enzymes containing the single amino acid substitution V106A
[5] = molecular target: T1, Human immunodeficiency virus type 1 reverse transcriptase (Human immunodeficiency virus 1, UniProt Q72547); test: Inhibition of HIV-1 wild-type RT
[6] = molecular target: Human immunodeficiency virus type 1 reverse transcriptase (Human immunodeficiency virus 1, UniProt Q72547, Y181I); test: Inhibition of HIV-1 Mutant HIV-1 RT enzymes containing the single amino acid substitution Y181I
[7] = molecular target: T1, Human immunodeficiency virus type 1 reverse transcriptase; test: Inhibition of HIV-1 Mutant HIV-1 RT enzymes containing the single amino acid substitution […]
[8] = molecular target: Human immunodeficiency virus type 1 reverse transcriptase (Human immunodeficiency virus 1, UniProt Q72547, Y188L); test: Inhibition of HIV-1 Mutant HIV-1 RT enzymes containing the single amino acid substitution Y188L
[9] = molecular target: Human immunodeficiency virus type 1 reverse transcriptase (Human immunodeficiency virus 1, UniProt Q72547, K103N); test: Inhibition of HIV-1 Mutant HIV-1 RT enzymes containing the single amino acid substitution K103N
[10] = Cytotoxicity against normal human lymphocytes(HL) (O.D.=0.114+/-0.01); conditions: read-out: TC50 (the source's name)
NIH3T3 [11] = test: Cytotoxicity against 3T3 fibroblasts (3T3F) murine cell line (O.D.=0.131+/-0.014); format: functional; conditions: Mus musculus, read-out: TC50 (the source's name)
Mus musculus [12] = organism: Mus musculus; test: Cytotoxicity against NSO murine cell line (O.D.=0.125+/-0.015); format: functional; conditions: read-out: TC50 (the source's name)
Daudi [13] = test: Cytotoxicity against Daudi Human(DH) cell line (O.D.=0.129+/-0.018); format: functional; conditions: read-out: TC50 (the source's name)
CEM-SS [14] = test: Concentration which produces a 50% survival of HIV-1 infected cells relative to uninfected control CEM-SS cells (in vitro anti-HIV activity); format: functional, cell-based; conditions: Homo sapiens
How it was run: (§5)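 CEM-SS T4 lymphocytes infected with wild-type HIV-1. Protection from virus-induced cell death is scored against an AZT-treated positive control run under identical conditions. […] SI = IC50/EC50.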

CEM-SS [15] = test: (§6) Concentration which results in 50% survival of uninfected untreated control CEM-SS cells (cytotoxicity of the compound); format: cell-based; conditions: Homo sapiens
[16] = Selectivity index was determined in CEM-SS cells; format: functional; how it was run: as §5
[17] = molecular target: Human immunodeficiency virus type 1 protease (Human immunodeficiency virus 1) (UniProt Q72874); test: Inhibition of HIV-1 Mutant HIV-1 RT enzymes containing the single amino acid substitution K103N; NA means Not active
How it was run: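 Template poly(rA)oligo(dT) 10:1 (0.3 µM 3′-OH ends) with 10 µM [3H]-dTTP, 37 °C. TCA-precipitable radioactivity counted. Ki from Lineweaver-Burk and Dixon plots, inhibitor 0.2-5 Ki, triplicate.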

Daudi [18] = test: Cytotoxicity on Daudi Human(DH) cell line (O.D.=0.129+/-0.018); format: functional; conditions: read-out: TC50 (the source's name)
C8166 [19] = test: as §1; format: functional, cell-based; conditions: Homo sapiens; how it was run: as §2
[20] = (§7) Cytotoxicity on normal human lymphocytes(HL) (O.D.=0.114+/-0.01); format: functional; conditions: read-out: TC50 (the source's name)
C8166 [21] = test: as §3; format: functional, Homo sapiens; how it was run: as §4
NIH3T3 [22] = test: Cytotoxicity on 3T3 fibroblasts (3T3F) murine cell line (O.D.=0.131+/-0.014); format: functional; conditions: Mus musculus, read-out: TC50 (the source's name)
Mus musculus [23] = organism: Mus musculus; test: Cytotoxicity on NSO murine cell line (O.D.=0.125+/-0.015); format: functional; conditions: read-out: TC50 (the source's name)
C8166 [24] = test: Synergistic antiviral activity with AZT (DDI), against HIV-IIIB in C8166 cells; format: functional, cell-based; conditions: Homo sapiens
How it was run: (§8)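 C8166 cells infected with HIV-IIIB and treated with compound combined with AZT (or DDI). Combination index calculated by the Chou-Talalay multiple drug effect analysis under both mutually exclusive and mutually nonexclusive assumptions.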

[25] = Selectivity index (IC50/EC50) was determined in CEM-SS cells; format: functional
How it was run: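 CEM-SS (T4 lymphocyte) cells infected with wild-type HIV-1 were scored for protection from virus-induced cell death. […] SI = IC50/EC50. An AZT-treated positive control was run in parallel under identical conditions.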

[26] = Selectivity index (IC50/EC50) was determined in C8166 cells; format: functional
Homo sapiens = organism: Homo sapiens; test: as §7; format: functional; conditions: read-out: TC50 (the source's name)
CEM-SS [27] = test: as §6; format: functional, cell-based; conditions: Homo sapiens, read-out: IC50 (the source's name)
C8166 [28] = test: Synergistic antiviral activity of AZT (DDI) with the compound, against HIV-IIIB in C8166 cells; format: functional, cell-based; conditions: Homo sapiens; how it was run: as §8
C8166 [29] = test: Antiviral activity alone against HIV-IIIB in C8166 cells; format: functional, cell-based; conditions: Homo sapiens; how it was run: as §4

SMILES: CC(C)=CCN1Cc2c(Cl)ccc3[nH]c(=S)n(c23)C[C@@H]1C [TIVIRAPINE]
IC50 (C8166 [1]): 50 µM | SI [2]: 1670 | EC50 [3]: 0.03 µM

SMILES: O=c1c2cccn2c2c(F)cc(F)cc2n1CCNC(=S)Nc1ccc(Br)cn1
Ki [4]: 0.03 µM | Ki [5]: 0.022 µM | Ki [6]: 1.6 µM | Ki [7]: 0.1 µM | Ki [8]: 0.45 µM

Ki [5]: 4 µM
SMILES: O=C(NNc1nc2ccccc2n2cccc12)c1ccccn1

SMILES: O=c1c2cccn2c2ccccc2n1CCNC(=S)Nc1ccc(Br)cn1
Ki [9]: 0.1 µM | Ki [4]: 0.112 µM | Ki [5]: 0.058 µM | IC50 (C8166 [1]): 17 µM | Ki [6]: 4 µM | Ki [7]: 0.105 µM | Ki [8]: 2.5 µM | CC50 [10]: 800 µM | CC50 (NIH3T3 [11]): 800 µM | EC50 [3]: 0.38 µM | CC50 (Mus musculus [12]): 800 µM | CC50 (Daudi [13]): 800 µM

Ki [5]: 1.9 µM
SMILES: S=C(NNc1nc2ccccc2n2cccc12)Nc1ccc(Br)cn1

SMILES: O=c1c2cccn2c2c(F)cc(F)cc2n1CC/N=C(\S)Nc1ccc(Br)cn1
EC50 (CEM-SS [14]): 0.085 µM | IC50 (CEM-SS [15]): > 2 µM | SI [16]: >23 | NA [17]: inactive

SMILES: S=C(NCCOc1nc2cc(Cl)ccc2n2cccc12)Nc1ccc(Br)cn1
Ki [9]: 0.21 µM | Ki [4]: 0.12 µM | CC50 (Daudi [18]): > 1000 µM | IC50 (C8166 [19]): 93 µM | CC50 [20]: > 1000 µM | Ki [6]: 0.09 µM | SI (C8166 [21]): 3720 | Ki [7]: 0.12 µM | CC50 (NIH3T3 [22]): > 1000 µM | Ki [8]: 0.1 µM | CC50 (Mus musculus [23]): > 1000 µM | EC50 [3]: 0.025 µM

SMILES: O=c1c2cccn2c2ncccc2n1CCNC(=S)Nc1ccc(Br)cn1
Ki [9]: 0.25 µM | Ki [4]: 0.05 µM | EC50 (C8166 [24]): 0.05 µM | Ki [5]: 0.009 µM | SI [25]: >380 | CC50 (Daudi [18]): 690 µM | SI [26]: 89 | IC50 (C8166 [19]): 11 µM | EC50 (CEM-SS [14]): 0.0052 µM | CC50 (Homo sapiens): 680 µM | CC50 (CEM-SS [27]): > 2 µM | Ki [6]: 0.4 µM | Ki [7]: 0.095 µM | CC50 (NIH3T3 [22]): 690 µM | Ki [8]: 0.13 µM | CC50 (Mus musculus [23]): 700 µM | EC50 (C8166 [28]): 0.015 µM | EC50 (C8166 [29]): 0.124 µM | EC50 [3]: 0.124 µM
